Measured values as given in ChEMBL document CHEMBL1136968, “Structurally simple inhibitors of lanosterol 14alpha-demethylase are efficacious in a rodent model of acute Chagas disease” (J Med Chem, 2009).

Experiments:
[1] = test system: Trypanosoma cruzi; assay: Antitrypanosomal activity against Trypanosoma cruzi Tulahuen amastigotes in mouse 3T3 cells by beta-galactosidase reporter gene assay; type: functional, organism-based; conditions: NIH3T3
Procedure, shortened: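 Tulahuen strain (TCII lineage) grown as intracellular amastigotes in murine 3T3 fibroblasts in 96-well plates. EC50 determined from triplicate screens. Standard errors within assays stayed below 15%.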

[2] = Toxicity against mouse 3T3 cells by resazurin assay; type: cell-based; conditions: NIH3T3 cells
Procedure, shortened: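 Murine 3T3 fibroblasts screened separately from the parasites. Host-cell growth was quantified by resazurin read-out and EC50 determined.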

| Structure (SMILES) | EC50 [1] [nM] | EC50 [2] [nM] |
| --- | --- | --- |
| CS(=O)(=O)c1ccc(Cn2cncc2CNc2ccc(-c3nc4ccccc4s3)c(-c3ccccc3)c2)cc1 | > 1000 | > 1000 |
| CC(C)OC(=O)c1ccc(NCc2cncn2Cc2ccc(-c3ccccc3)cc2)cc1-c1ccccc1 | 50 | > 10000 |
| CCc1ccc(Cn2cncc2CNc2ccc(-c3nc4ccccc4s3)c(-c3ccccc3)c2)cc1 | 110 | > 1000 |
| CCC(=O)c1ccc(NCc2cncn2Cc2ccc(-c3ccccc3)cc2)cc1-c1ccccc1 | 40 | > 10000 |
| CC(=O)c1ccc(NCc2cncn2Cc2ccc(-c3ccccc3)cc2)cc1-c1ccccc1 | 40 | > 10000 |
| COC(=O)c1ccc(NCc2cncn2Cc2cccc(C#N)c2)cc1-c1ccccc1 | 100 | > 10000 |
| COC(=O)c1ccc(NCc2cncn2Cc2ccccc2[N+](=O)[O-])cc1-c1ccccc1 | 100 | 10000 |
| c1ccc(-c2ccc(Cn3cncc3CNc3ccc(-c4ccccc4)c(-c4ccccc4)c3)cc2)cc1 | 80 | > 10000 |
| Cc1ccccc1-c1ccc(Cn2cncc2CNc2ccc(-c3nc4ccccc4s3)c(-c3ccccc3)c2)cc1 | 120 | > 1000 |
| c1ccc(-c2ccc(Cn3cncc3CNc3cccc(-c4ccccc4)c3)cc2)cc1 | 10 | 10000 |
| COC(=O)c1ccc(NCc2cncn2Cc2ccccc2N)cc1-c1ccccc1 | 5 | 25000 |
| c1ccc(-c2ccc(Cn3cncc3CNc3ccc(-c4ccc[nH]4)c(-c4ccccc4)c3)cc2)cc1 | 100 | > 10000 |
| COC(=O)c1ccc(NCc2cncn2Cc2cccc(F)c2)cc1-c1ccccc1 | 150 | > 1000 |
| COC(=O)c1ccc(NCc2cncn2Cc2ccccc2C#N)cc1-c1ccccc1 | 200 | 25000 |
| COC(=O)c1ccc(NCc2cncn2Cc2ccc(Cl)cc2)cc1-c1ccccc1 | 5 | 25000 |
| COC(=O)c1ccc(NCc2cncn2Cc2ccc(F)cc2F)cc1-c1ccccc1 | 21 | > 1000 |
| Nc1cc(-c2ccccc2)ccc1Cn1cncc1CNc1ccc(-c2cncs2)c(-c2ccccc2)c1 | 10 | > 1000 |
| COC(=O)c1ccc(NCc2cncn2Cc2ccccc2Cl)cc1-c1ccccc1 | 100 | 10000 |
| CN(C)C(=O)c1ccc(NCc2cncn2Cc2ccc(-c3ccccc3)cc2)cc1-c1ccccc1 | 9.3 | > 1000 |
| Cc1cccc(-c2cccc(NCc3cncn3Cc3ccccc3)c2)c1C | 260 | > 1000 |
| Cc1ccc(Cn2cncc2CNc2cccc(-c3ccccc3)c2)cc1 | 100 | 10000 |
| CCCC(=O)c1ccc(NCc2cncn2Cc2ccc(-c3ccccc3)cc2)cc1-c1ccccc1 | 40 | > 10000 |
| COC(=O)c1ccc(NCc2cncn2Cc2ccc(-c3ccccc3)cc2)cc1-c1ccccc1 | 0.5 | > 1000 |
| COC(=O)c1ccc(NCc2cncn2Cc2cccc(C)c2)cc1-c1ccccc1 | 20 | > 10000 |

| Structure (SMILES) | EC50 [1] [nM] | EC50 [2] [nM] |
| --- | --- | --- |
| Cc1cccc(-c2cc(NCc3cncn3Cc3ccc(-c4ccccc4)cc3)ccc2-c2nc3ccccc3s2)c1C | 64 | > 1000 |
| COC(=O)c1ccc(NCc2cncn2Cc2ccc(N)cc2)cc1-c1ccccc1 | 250 | > 10000 |
| COC(=O)c1ccc(NCc2cncn2Cc2cccc(Br)c2)cc1-c1ccccc1 | 20 | > 10000 |
| COC(=O)c1ccc(NCc2cncn2Cc2cccc(C(C)(C)C)c2)cc1-c1ccccc1 | 475 | > 1000 |
| Cc1cccc(-c2cccc(NCc3cncn3Cc3ccccc3)c2)c1 | 550 | > 1000 |
| COC(=O)c1ccc(NCc2cncn2Cc2ccc(C#N)cc2)cc1-c1ccccc1 | 25 | > 10000 |
| COC(=O)c1ccc(NCc2cncn2Cc2ccc(-c3ccccc3)cc2)cc1 | 80 | > 10000 |
| O=[N+]([O-])c1ccc(Cn2cncc2CNc2cccc(-c3ccccc3)c2)cc1 | 100 | 10000 |
| c1ccc(-c2ccc(Cn3cncc3CNc3ccc(-c4cncs4)c(-c4ccccc4)c3)cc2)cc1 | 9 | > 1000 |
| Cc1ccccc1-c1cc(NCc2cncn2Cc2ccc(-c3ccccc3)cc2)ccc1-c1nc2ccccc2s1 | 31 | > 1000 |
| N#Cc1ccc(NCc2cncn2Cc2ccc(-c3ccccc3)cc2)cc1-c1ccccc1 | 1.3 | > 1000 |
| c1ccc(Cn2cncc2CNc2cccc(-c3cccnc3)c2)cc1 | 600 | > 1000 |
| c1ccc(-c2ccc(Cn3cncc3CNc3ccc(-c4ccccc4)cc3)cc2)cc1 | 200 | > 10000 |
| Clc1ccc(NCc2cncn2Cc2ccc(-c3ccccc3)cc2)cc1-c1ccccc1 | 6 | > 1000 |
| COC(=O)c1ccc(NCc2cncn2Cc2cccc(Cl)c2)cc1-c1ccccc1 | 20 | > 10000 |
| Clc1ccc(Cn2cncc2CNc2ccc(-c3nc4ccccc4s3)c(-c3ccccc3)c2)cc1 | 250 | > 1000 |
| COC(=O)c1ccc(NCc2cncn2Cc2cccc([N+](=O)[O-])c2)cc1-c1ccccc1 | 30 | > 10000 |
| c1ccc(-c2ccc(Cn3cncc3CNc3ccc(N4CCCCC4)c(-c4ccccc4)c3)cc2)cc1 | 23 | > 1000 |
| COC(=O)c1ccc(NCc2cncn2Cc2ccc(C)cc2)cc1-c1ccccc1 | 5 | 50000 |
| COC(=O)c1ccc(NCc2cncn2Cc2ccc([N+](=O)[O-])cc2)cc1-c1ccccc1 | 100 | > 10000 |
| c1ccc(Cn2cncc2CNc2cccc(-c3ccccc3)c2)cc1 | 360 | > 750 |
| c1ccc(Cn2cncc2CNc2cccc(-c3ccncc3)c2)cc1 | 510 | > 1000 |
| c1ccc(-c2ccc(Cn3cncc3CNc3ccc(-c4nc5ccccc5o4)c(-c4ccccc4)c3)cc2)cc1 | 100 | > 10000 |
| COC(=O)c1ccc(NCc2cncn2Cc2ccccc2Br)cc1-c1ccccc1 | 100 | 10000 |

| Structure (SMILES) | EC50 [1] [nM] | EC50 [2] [nM] |
| --- | --- | --- |
| Clc1ccc(Cn2cncc2CNc2cccc(-c3ccccc3)c2)cc1 | 80 | 10000 |
| COc1ccc(NCc2cncn2Cc2ccc(-c3ccccc3)cc2)cc1-c1ccccc1 | 7 | > 1000 |
| c1ccc(-c2ccc(Cn3cncc3CNc3ccc(-c4cc5ccccc5o4)c(-c4ccccc4)c3)cc2)cc1 | 40 | > 10000 |
| c1ccc(-c2ccc(Cn3cncc3CNc3ccc(-c4onc5ccccc45)c(-c4ccccc4)c3)cc2)cc1 | 50 | > 10000 |
| O=C(c1ccc(NCc2cncn2Cc2ccc(-c3ccccc3)cc2)cc1-c1ccccc1)N1CCCCC1 | 24 | > 1000 |
| COC(=O)c1ccc(NCc2cncn2Cc2ccc(Br)cc2)cc1-c1ccccc1 | 20 | > 10000 |
| Cc1ccccc1-c1cccc(NCc2cncn2Cc2ccccc2)c1 | 230 | > 1000 |
| CC(C)c1ccc(Cn2cncc2CNc2ccc(-c3nc4ccccc4s3)c(-c3ccccc3)c2)cc1 | 540 | > 1000 |
| Fc1ccc(Cn2cncc2CNc2ccc(-c3nc4ccccc4s3)c(-c3ccccc3)c2)c(F)c1 | 420 | > 1000 |
| COC(=O)c1ccc(NCc2cncn2Cc2cccc(N)c2)cc1-c1ccccc1 | 130 | > 10000 |
| COc1ccc(NCc2cncn2Cc2ccc(-c3ccccc3)cc2N)cc1-c1ccccc1 | 0.8 | > 1000 |
| COC(=O)c1ccc(NCc2cncn2Cc2ccccc2)cc1-c1ccccc1 | 80 | > 1000 |
| CCOC(=O)c1ccc(NCc2cncn2Cc2ccc(-c3ccccc3)cc2)cc1-c1ccccc1 | 10 | > 10000 |
| O=C(OC1CCCCC1)c1ccc(NCc2cncn2Cc2ccc(-c3ccccc3)cc2)cc1-c1ccccc1 | 10 | > 10000 |
| CNC(=O)c1ccc(NCc2cncn2Cc2ccc(-c3ccccc3)cc2)cc1-c1ccccc1 | 2.4 | > 1000 |
| CN(C)c1ccc(NCc2cncn2Cc2ccc(-c3ccccc3)cc2)cc1-c1ccccc1 | 20 | > 1000 |
| CNC(=O)c1ccc(NCc2cncn2Cc2ccc(-c3ccccc3)cc2N)cc1-c1ccccc1 | 12 | > 1000 |
| c1ccc(-c2ccc(Cn3cncc3CNc3ccc(-c4noc5ccccc45)c(-c4ccccc4)c3)cc2)cc1 | 10 | > 10000 |
| COC(=O)c1ccc(NCc2cncn2Cc2ccc(OC)cc2)cc1-c1ccccc1 | 25 | – |
| c1ccc(-c2ccc(Cn3cncc3CNc3ccccc3-c3ccccc3)cc2)cc1 | 80 | > 10000 |
| CC(C)c1cccc(NCc2cncn2Cc2ccccc2)c1 | > 1000 | > 1000 |
| c1ccc(-c2ccc(Cn3cncc3CNc3ccc(N4CCCC4)c(-c4ccccc4)c3)cc2)cc1 | 22 | > 1000 |
| COC(=O)c1ccc(NCc2cncn2Cc2ccccc2C)cc1-c1ccccc1 | 1000 | 10000 |
| N#Cc1ccc(NCc2cncn2Cc2ccc(-c3ccccc3)cc2N)cc1-c1ccccc1 | 1.5 | > 1000 |
